SUMO1 PPI mod = SUMO1-SIM interaction modulation; 360,000 tested, 0.33% active; SUMO1 binding to a labelled peptide, TR-FRET, 1 h; inhibition, % at 20 µM; AID 602429; P63165; in the data active = inhibition above about 37%
STEP block = blocks human striatal-enriched tyrosine phosphatase. P54829. recombinant STEP, OMFP fluorogenic substrate, fluorescence. inhibition, % at 20 µM. 360,000 tested, 0.25% active. AID 588621;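 active = inhibition at 20 µM, scaled per plate between control wells, above about 37%, limit read from the data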;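 also: 0% = DMSO with enzyme and substrate and 100% = substrate only without enzyme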
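medium = Bis-Tris buffer pH 6.0, 2.5 mM DTT, 0.005% Tween 20 | test system = STEP (striatal-enriched tyrosine phosphatase) enzyme, cell-free | measure = normalized % inhibition | compound dosing = 20 µM, 1% DMSO | also added = 25 µM OMFP | schedule = reaction 20 min, ambient temperature | measured by = fluorescence read at 480 nm ex / 540 nm em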
Rpn11 inh = blocks the human proteasome subunit Rpn11; O00487; human 26S proteasome, Ub4-pepOG fluorescence polarization; 20S core pre-blocked with epoxomicin; inhibition, % at 20 µM; 360,000 tested, 0.59% active;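 active = inhibition at 20 µM, scaled to each plate's controls, above about 33%, limit read from the data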
Scp1 inh = inhibitors of human Scp-1 phosphatase | inhibition, % at 20 µM | 340,000 tested, 0.88% active | AID 493091 | Q9GZU7 | Recombinant Scp1, phosphopeptide, malachite green phosphate absorbance;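 active = inhibition above about 50% at 20 µM, limit read from the data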;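 also: plate controls were DMSO wells with enzyme for no effect and wells lacking enzyme for full effect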
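Test system: SCP-1 phosphatase catalytic domain, residues 76-261; measured by: colorimetric phosphate reagent with accelerator and stabiliser, absorbance at 630 nm; timing: enzyme reaction 45 min at room temperature, colour 5 min, stabilisation 30 min; also added: Phosphorylated 17-residue peptide substrate; compound dosing: one concentration, 20 µM, with 1.0% DMSO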
LMPTP block = LMPTP (human) inhibition; P24666; recombinant LMPTP-A, OMFP fluorogenic substrate, fluorescence intensity; inhibition, % at 20 µM; 360,000 tested, 0.22% active;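 active = compounds that cut the enzyme signal by at least half of the control window in the single-dose screen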;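 also: plate controls were DMSO wells with enzyme plus substrate for no effect and substrate without enzyme for full effect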
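Assay system: LMPTP-A, protein tyrosine phosphatase of low molecular weight / Medium: pH 6.0 Bis-Tris buffer with DTT and Triton X-100 / Schedule: 50 min enzyme reaction at room temperature, protected from light / Measured by: endpoint fluorescence intensity from OMFP dephosphorylation / Read-out basis: % inhibition relative to no-enzyme and uninhibited control wells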
DNMT1 inh = inhibitors of human DNMT1; P26358; DNMT1 molecular beacon, Hinp1I cleavage, fluorescence; inhibition (reported as % activation of signal), % at 10 µM; AID 588458; 360,000 tested, 0.83% active; in the data active = inhibition above about 50%
Rpn11 confirm = confirmation of human proteasome Rpn11 inhibitors. AID 602318. shares compounds with Rpn11 inh. inhibition, % at 20 µM. 1,900 tested, 29% active. purified human 26S proteasome, Ub4-pepOG fluorescence polarization; proteasome pretreated with epoxomicin
MMP-2 inh = MMP-2 (human) inhibition counter-screen; inhibition, % at 20 µM; recombinant MMP-2, FRET peptide cleavage fluorescence; shares compounds with Rpn11 inh; 1,900 tested, 4% active;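 also: human MMP-2 activated beforehand with APMA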
Target sequence (P08253 whole entry, looked up): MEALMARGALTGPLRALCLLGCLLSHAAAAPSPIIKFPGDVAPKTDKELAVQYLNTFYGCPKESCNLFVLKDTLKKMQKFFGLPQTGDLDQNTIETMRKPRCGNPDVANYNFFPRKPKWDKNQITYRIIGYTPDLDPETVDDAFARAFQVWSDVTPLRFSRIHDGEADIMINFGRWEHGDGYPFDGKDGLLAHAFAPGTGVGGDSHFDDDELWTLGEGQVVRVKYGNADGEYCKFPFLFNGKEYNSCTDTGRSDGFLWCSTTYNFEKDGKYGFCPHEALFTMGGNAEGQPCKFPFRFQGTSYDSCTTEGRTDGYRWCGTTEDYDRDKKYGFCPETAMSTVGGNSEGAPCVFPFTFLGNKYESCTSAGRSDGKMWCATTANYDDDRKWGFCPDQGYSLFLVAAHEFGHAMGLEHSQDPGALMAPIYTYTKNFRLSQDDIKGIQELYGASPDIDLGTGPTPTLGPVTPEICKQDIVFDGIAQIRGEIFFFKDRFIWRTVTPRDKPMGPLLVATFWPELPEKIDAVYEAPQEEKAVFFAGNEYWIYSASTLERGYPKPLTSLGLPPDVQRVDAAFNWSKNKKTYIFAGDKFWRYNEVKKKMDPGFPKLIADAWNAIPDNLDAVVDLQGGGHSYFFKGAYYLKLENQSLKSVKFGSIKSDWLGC
Thrombin FP = blocks bovine thrombin, flagging nonselective RPN11 hits; shares compounds with Rpn11 inh; bovine thrombin cleavage of Ub4-pepOG, fluorescence polarization; inhibition, % at 20 µM; 1,900 tested, 13% active; AID 602333;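 active = mean inhibition at least 40% at 20 µM, or signal 3 deviations below plate average, so some actives read negative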;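 also: plate controls were thrombin with DMSO for no effect and buffer wells lacking thrombin for full effect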
Active calls of the source: *; . = no result given; + = active, no number. Hits are enriched below; roughly 2.3% of the tested compounds scored in any of these assays. Rule as the data show it, unless noted: active = inhibition above about 40%; inactive = the rest.

SMILES	SUMO1 PPI mod	STEP block	Rpn11 inh	Scp1 inh	LMPTP block	DNMT1 inh	Rpn11 confirm	MMP-2 inh	Thrombin FP
O=C(CCC(=O)Nc1ccccc1Cl)NNC(=O)c1ccco1	-1	12	48*	10	1	-2	-4	1	-13
O=C1CSC(=S)N1N=Cc1ccc(Cl)s1	17	2	59*	5	2	-14	41*	31	37
CCc1nc2oc3cc(OC)ccc3c(=O)c2c(=O)n1Cc1ccco1	27	2	+	29	27	29	-8	6	19
Cc1ccccc1C(=O)Nc1cc(C(F)(F)F)ccc1-n1cncn1	0	-1	8	3	-1	-3	.	.	.
CCSc1nc2sc3c(c2c(=O)n1-c1ccccc1)CCN(C)C3	-21	3	53*	-1	4	6	7	-12	14
COc1ccc(C2NCCc3c2[nH]c2ccccc32)cc1COc1ccc(F)cc1 (centres undefined)	-3	3	3	12	1	-5	.	.	.
COc1ccccc1NC(=O)Cn1c(C)nc2c(sc(=S)n2Cc2ccco2)c1=O	1	1	58*	-4	4	-6	7	-37	1
Cc1ccc(CNC(=O)c2ccc(CNc3c(N4CCCC4)c(=O)c3=O)cc2)cc1	0	2	-1	-9	-3	3	.	.	.
CS(=O)(=O)Nc1ccc(C(=O)NC2CCCCC2)cc1	4	-1	-9	-5	-1	1	.	.	.
COc1ccc(C2=CC3=C(Br)C(=O)C(C)(OC(=O)c4ccco4)C(=O)C3=CO2)cc1 (centres undefined)	32	0	8	21	2	33	.	.	.
O=c1nc(/C=C/c2cccn2-c2ccc([N+](=O)[O-])cc2)cc(C(F)(F)F)[nH]1	-10	1	40*	13	2	40	29	18	15
COc1cc2ccc(C(C)=NNC(N)=S)cc2cc1OC	0	-1	83*	.	1	-2	-10	3	-13
O=C(CCCOc1ccccc1)NC(=S)Nc1ccccc1	4	3	4	-13	2	-4	.	.	.
COc1cc2cc3c(N)c(C(=O)Nc4sc(C)c(C)c4C#N)sc3nc2cc1OC	17	6	84*	18	4	-7	48*	6	31
COc1ccc(CNC(=O)c2cc(=O)c3cc(C)cc(C)c3o2)cc1	-7	-1	-4	4	-1	-1	.	.	.
Cc1ccnc(NS(=O)(=O)c2ccc(NC(=O)c3cc(-c4ccc(Br)cc4)nc4ccccc34)cc2)n1	-1	-3	38*	-7	2	0	18	10	8
CN(C)CCCNCCCCNC(=O)/C=N/O	-2	-2	4	-12	-13	-8	.	.	.
CCC(C)/C(C)=N/NC(=O)c1ccc(COc2ccc(Cl)c(C)c2)cc1 (centres undefined)	12	2	1	0	1	12	.	.	.
Cc1cc(C)c2c(=O)[nH]c(=O)n(Cc3ccccc3)c2n1	15	-4	80*	-4	0	2	95*	30	50*
CCOC(=O)c1c(C)oc2ccc(O)cc12	6	-1	89*	-8	-1	1	0	-6	4
CC(C)OCCCNC(=O)CN1C(=O)COc2ccc(S(=O)(=O)N3CCCCCC3)cc21	-3	-2	4	-4	0	-2	.	.	.
O=C(COC(=O)c1cc(=O)[nH]c2ccccc12)NC1CCCCC1	-15	13	-1	3	0	1	.	.	.
Cn1c(N/N=C/c2ccccc2)nc2sc3c(c2c1=O)CCC3	15	2	53*	1	0	-7	-8	7	-7
CN(Cc1nc(Cc2ccccc2F)no1)Cc1cccc2ncccc12	3	-2	5	-5	0	2	.	.	.
Cc1nnc(SCc2nc3sc4c(c3c(=O)[nH]2)CCCC4)[nH]c1=O	12	-1	61*	-6	0	5	21	-6	84*
SMILES	SUMO1 PPI mod	STEP block	Rpn11 inh	Scp1 inh	LMPTP block	DNMT1 inh	Rpn11 confirm	MMP-2 inh	Thrombin FP
CC1Oc2cc3oc4c(O)c(O)ccc4c(=O)c3c(O)c2C1(C)C (centres undefined)	9	9	-25	-19	4	-35	.	.	.
CSc1ccc(C(=S)N2CCCCCC2)cc1	2	6	2	1	1	-4	.	.	.
O=C1OC(O)c2cccc3cccc1c23 (centres undefined)	-13	0	8	.	0	2	.	.	.
COc1ccc(N=NC2=C(O)CC(C)(C)CC2=O)c(OC)c1	-67	1	94*	0	9	1	88*	-8	69*
Cc1cc(C)n(-c2ccc(C(=O)Nc3nc4ccccc4s3)cc2)n1	6	-1	2	-2	-2	-9	.	.	.
Cc1c(C(=O)Nc2cccc([N+](=O)[O-])c2)cnn1-c1ccccc1	-25	-2	9	4	3	-2	.	.	.
CC(=O)c1ccc(NC(=O)c2ccc(COc3ccccc3[N+](=O)[O-])o2)cc1	2	-1	49*	1	6	3	7	-3	-29
O=C(N/N=C/c1ccc(O)cc1)c1cccc(C(F)(F)F)c1	-4	-3	-6	-12	-1	-8	.	.	.
O=c1[nH]c(-c2ccc3c(c2)OCO3)nc2c1sc(=S)n2-c1ccccc1	-6	-4	63*	-4	0	-1	38	-15	23
CCCCN=c1scc(-c2ccc3c(c2)NC(=O)CO3)n1N=C1CCCC1	-3	-1	55*	-2	3	-16	42*	16	28
COc1ccc(-c2csc(NCCc3nc4cc(Cl)c(N5CCCCC5)cc4n3CCOCCO)n2)cc1	-3	-2	42*	-3	1	-9	7	5	1
N#Cc1c(NC(=O)c2ccc(Br)o2)n(-c2ccccc2)c2nc3ccccc3nc12	36	5	58*	25	10	51*	6	-33	-14
CCn1c(SCC(=O)c2c[nH]c3ccccc23)nnc1-c1cccs1	-24	-1	46*	-12	1	-4	79*	-32	44*
